Structures are written as SMILES. Screen size: about 330,000 compounds; about 350 (0.11%) were called active.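 The calls were made as follows: active = activation more than six SD over the plate average, tested at 20 µM; inactive = the rest.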 The full list was thinned out, with actives kept by preference.

Chain of Apelin receptor (Homo sapiens) (P35414 whole entry, looked up): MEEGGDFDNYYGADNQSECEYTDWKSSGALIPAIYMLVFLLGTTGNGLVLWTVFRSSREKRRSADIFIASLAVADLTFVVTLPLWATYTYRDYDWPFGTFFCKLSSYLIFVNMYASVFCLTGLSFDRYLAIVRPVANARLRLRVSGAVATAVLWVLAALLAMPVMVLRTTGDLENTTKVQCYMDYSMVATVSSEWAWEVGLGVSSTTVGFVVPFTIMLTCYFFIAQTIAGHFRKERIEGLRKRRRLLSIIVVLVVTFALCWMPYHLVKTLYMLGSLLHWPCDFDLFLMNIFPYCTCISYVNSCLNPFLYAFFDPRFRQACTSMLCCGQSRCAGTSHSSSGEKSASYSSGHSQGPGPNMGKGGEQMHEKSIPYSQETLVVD

The assay concerns the target Apelin receptor (Homo sapiens) (UniProt P35414). As to the kind of experiment: agonists of human apelin receptor APJ, primary screen, CHO-K1 cells, PathHunter beta-arrestin, luminescence (AID 2520). The note with it: at 20 µM, hits give high values, 0% DMSO wells, 100% apelin. The essentials: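 Assay system: CHO-K1 cells stably expressing ProLink-tagged human APJ and arrestin–beta-gal acceptor. Compound dosing: 20 µM single point, 1% DMSO. Times: 16-18 h seeding, 90 min dark compound exposure, 60 min detection. Detection: beta-gal luminescence. Evaluation: APJ–arrestin association signal. Controls: negative DMSO alone, positive Apelin-13 at 10 nM.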
As for `CC1=NN(C(=O)CCc2ccccc2O)C(O)(C(F)(F)F)C1` (stereo not given), the activation was -2.46% (inactive).

Consider `C=CCOc1ccc(C2/C(=C(\O)c3c(C)[nH]c(C(=O)OC)c3C)C(=O)C(=O)N2CCN(C)C)cc1` (stereo not given), for which the activation was -0.14% (inactive).

For `O=Cc1ccc(OCc2cn3ccccc3n2)cc1`, the activation is -1.42% (inactive).

As to `CCOc1cc2[nH]c(=S)n(CCCN3CCCC3=O)c(=O)c2cc1OCC`, the activation was 23.3% (active).

For `O=C(NC1CCCC1)C(NS(=O)(=O)c1ccc(Br)s1)c1ccccc1` (stereo not given), the activation was 1.83% (inactive).

As to `O=C(c1ccc(-c2ccccc2)cc1)C1CCCN(C(=O)c2cncs2)C1` (stereo not given), the activation was 1.31% (inactive).

As to `COc1ccc(C/C(N)=N/OC(=O)c2ccco2)cc1OC`, the activation is 6.23% (inactive).

For the molecule `CCC(C)(C)C1CCC(=NNC(=O)c2ccc(Br)o2)CC1` (stereo not given), the activation is 19.8% (active).

`Cc1csc(SCC(=O)N(c2ccccc2)C(C)C)n1`: the activation is -5.06% (inactive).

As to `CCCCCCc1cc2cc(-c3nnc(-c4ccccc4)o3)c(=O)oc2cc1O`, the activation was 30.8% (active).

For `COc1cccc2c(O)cc(=O)n(C)c12`, the activation is -2.86% (inactive).

With `COc1ccc(C(=O)ON=C2c3ccccc3-c3ccccc32)cc1OC`, the activation is -1.57% (inactive).

Regarding `COc1ccccc1CNC(=O)CN1CCC(n2cnc3cc(F)ccc32)CC1`, the activation was -0.106% (inactive).

As for `CCCCc1cc(=O)oc2c(C)c(OCC(=O)N3CCC(C(N)=O)CC3)ccc12`, the activation is -4.2% (inactive).

With `CN(C)S(=O)(=O)c1ccc(N/C=C(\[N+](=O)[O-])S(=O)(=O)c2ccccc2)cc1`, the activation is -4.82% (inactive).

Turning to `COc1cccc(OC)c1CN(C)C(=O)c1cnccc1C(F)(F)F`, the activation was -2.03% (inactive).

On to `Cc1ccc(N(C(=O)Cc2cccs2)C2C=CS(=O)(=O)C2)cc1Cl` (stereo not given), for which the activation is -2.42% (inactive).

As for `C=CCOc1ccccc1NC(=O)CN1C(=O)CNC1=O`, the activation is -2.49% (inactive).

For the molecule `CCOC(=O)C1=C(CC)OC(N)=C(C#N)C1c1ccc(F)cc1F` (stereo not given), the activation was -3.78% (inactive).

Consider `CC(C)(C)Nc1c(N)c(=O)oc2ccccc12`, for which the activation is -1.36% (inactive).

As for `COc1ccc(N2CCN(C(=O)c3ccccc3NC(=O)C3=C(C)OCCS3)CC2)cc1`, the activation was -4.76% (inactive).

Regarding `CC(=O)c1ccccc1OCc1ccc(C(=O)c2ccccc2)cc1`, the activation is -3.74% (inactive).

Regarding `CC(C)=CCCC(C)CN1CCC(n2nccc2NC(=O)c2ccccc2)CC1` (stereo not given), the activation is 1.47% (inactive).

`Cc1ccc(C(=O)C(C)OC(=O)Cc2n[nH]c(=O)c3ccccc23)cc1C` (stereo not given): the activation was 6.72% (inactive).

As for `CCc1nn(-c2cc(Oc3cccc4ccccc34)nc(-c3ccccc3)n2)c(N)c1C#N`, the activation was -3.92% (inactive).

Regarding `CCc1ccc(CN2C(=O)c3ccccc3C2C(=O)NCC2CCCO2)cc1` (stereo not given), the activation is 1.09% (inactive).

Regarding `CN(CCc1ccccn1)C(=O)c1ccc(OC2CCN(Cc3ccccn3)CC2)cc1`, the activation is -8.78% (inactive).

For `O=C(CCCn1c(=O)c2sccc2n(CC(=O)NCC2CCCO2)c1=O)NCc1ccco1` (stereo not given), the activation was -4.48% (inactive).

As for `Cc1n[nH]c(=O)n1-c1ccc(Oc2ccccc2)cc1`, the activation was -4.14% (inactive).

Regarding `COc1ccc(CNS(=O)(=O)c2cc(-c3cc(C)no3)ccc2C(C)C)cc1`, the activation is 0.556% (inactive).

As for `Cc1ccc(O/C=C2\OC(=O)c3ccccc32)cc1`, the activation is -1.88% (inactive).

Turning to `CC1(C)NC(=O)N(CC(=O)N2CCN(S(=O)(=O)c3ccccc3F)CC2)C1=O`, the activation is -2.41% (inactive).

On to `CSc1nccc(NC(=O)c2ccc(C(C)(C)C)cc2)n1`, for which the activation is 1.31% (inactive).

`Cn1ccnc1-c1nnn(-c2ccc(F)cc2)n1`: the activation was -4.89% (inactive).

As to `O=S(=O)(N1CCCCC1)N1CCNCC1`, the activation was 2.29% (inactive).

With `Cc1nn(CC(=O)NC2CCCCC2)c(=O)c2cccn12`, the activation is -3.35% (inactive).

`CC[C@@]1(C(=O)OC)N[C@H](CN(C)C(C)=O)[C@@H]2C(=O)N(C)C(=O)[C@@H]21`: the activation is -1.38% (inactive).

For the molecule `COC(=O)C1C(=O)CC(C)(O)C(C(=O)OC)C1c1ccc2c(c1)OCO2` (stereo not given), the activation is 2.74% (inactive).

For the molecule `COc1cccc(N(CC(=O)NC2CCCC2)C(=O)Cn2nnc(-c3ccc(C)cc3)n2)c1`, the activation was 0.507% (inactive).

On to `CN(C)c1ccc(C(CC(=O)O)C(=O)O)cc1` (stereo not given), for which the activation is -1.37% (inactive).

As to `CN1CCN(c2ncc3c(n2)CC(c2ccccc2F)CC3=O)CC1` (stereo not given), the activation was -2.83% (inactive).

Consider `COc1ccc(C(=O)O/N=C(\N)Cc2ccc(Cl)cc2Cl)cc1OC`, for which the activation was 11.8% (active).

`Cc1ccccc1NC(=O)CSc1nc2ccc(Nc3nc(N4CCOCC4)nc(N4CCOCC4)n3)cc2s1`: the activation is 8.35% (inactive).

With `CCCN(c1ccc(C(C)C)cc1)S(=O)(=O)c1c(C)[nH]c(=O)[nH]c1=O`, the activation was -2.76% (inactive).

On to `CCOc1cc2[nH]c(=S)n(CCN3CCCCC3C)c(=O)c2cc1OCC` (stereo not given), for which the activation was 7.97% (inactive).

`O=C(COc1ccc(Cl)cc1)NCCSc1ccccc1`: the activation is -1.87% (inactive).

For the molecule `CCN(CC)CCNc1nc(-c2ccc(OC(F)F)cc2)c(C)s1`, the activation was -1.98% (inactive).

Turning to `NC(=O)CN1CCCC1c1ccc2c(c1)OCCO2` (stereo not given), the activation was 0.777% (inactive).

Take `CCCCN(CC)C(=O)CN(C)S(=O)(=O)c1cccc2nsnc12`: the activation is -2.83% (inactive).

Consider `COc1ccc(-n2c(=O)[nH]c3cc(C(=O)NCCc4ccc(OC)c(OC)c4)ccc3c2=O)c(OC)c1`, for which the activation is -2.2% (inactive).

In the case of `O=C(O)C1CCCN1S(=O)(=O)c1ccc(Br)cc1` (stereo not given), the activation is -2.7% (inactive).

With `Cc1ccc(NS(=O)(=O)c2c(C)[nH]c(C)c2C(=O)N2CCCCC2)c(C)c1`, the activation was -0.00146% (inactive).

For `CSc1cccc(NC(=S)N(C(C)C)C(C)c2ccccn2)c1` (stereo not given), the activation was 1.84% (inactive).

Regarding `O=C(O)Cc1ccc(NC(=O)C2CCCCC2C(=O)O)cc1` (stereo not given), the activation is -3.2% (inactive).

Turning to `COCCCNC(=S)N(CCN(C)C)Cc1cc2cc3c(cc2[nH]c1=O)OCCO3`, the activation is -4.21% (inactive).

As for `Cc1[nH]c(C)c(S(=O)(=O)N2CCN(c3cccc(C(F)(F)F)c3)CC2)c1C(=O)N1CCCC1`, the activation is 0.662% (inactive).

Regarding `O=C(c1cnn2ccccc12)N1CCc2ccccc21`, the activation is -0.0654% (inactive).

Regarding `O=C(O)c1cccc2c1C(=O)N(C1CCCCC1)C2`, the activation is -1.33% (inactive).

`CC(=O)c1ccc(OCC(O)CN2CCN(S(=O)(=O)c3cccc(Br)c3)CC2)cc1` (stereo not given): the activation was -1.5% (inactive).

Turning to `COc1ccc(C)cc1N(CC(=O)NC(C)c1ccccc1)S(C)(=O)=O` (stereo not given), the activation is -1.79% (inactive).

For the molecule `Cc1cccc(NC(=O)c2sc3nc(N4CCOCC4)c4c(c3c2N)CCCC4)c1`, the activation is -11.8% (inactive).

In the case of `CC(=O)Nc1ccc(NC(=O)C(C)n2c3ccccc3c3nc(=O)cc(C)n32)cc1` (stereo not given), the activation is -3.18% (inactive).

On to `CN(CCC1CCOCC1)Cc1cn[nH]c1-c1ccc(-c2ccccc2)cc1`, for which the activation was -3.69% (inactive).

As for `O=C(N/N=C\C1CC=CCC1)c1ccc(Br)o1` (stereo not given), the activation is 8.95% (inactive).

As for `CCN1CN(Cc2ccccc2)CNC1=S`, the activation was -0.233% (inactive).

For the origin of these results see PubChem BioAssay AID2520 (Sanford-Burnham Center for Chemical Genomics, 2010).
